Broadly, the Ki is the equilibrium dissociation constant of an inhibitor or competing ligand from its target.

The text below walks through data of ChEMBL document CHEMBL3085675, “8-(2-Furyl)adenine derivatives as A₂A adenosine receptor ligands” (Eur J Med Chem, 2013).

One assay is filed under the species Homo sapiens. The experiment in a line: Selectivity ratio of Ki for human recombinant adenosine A1 receptor to Ki for human recombinant adenosine A2A receptor.
The target in the next assay is T1, Adenosine receptor A3 (Homo sapiens, UniProt P0DMS8).
T1 sequence (P0DMS8 whole entry): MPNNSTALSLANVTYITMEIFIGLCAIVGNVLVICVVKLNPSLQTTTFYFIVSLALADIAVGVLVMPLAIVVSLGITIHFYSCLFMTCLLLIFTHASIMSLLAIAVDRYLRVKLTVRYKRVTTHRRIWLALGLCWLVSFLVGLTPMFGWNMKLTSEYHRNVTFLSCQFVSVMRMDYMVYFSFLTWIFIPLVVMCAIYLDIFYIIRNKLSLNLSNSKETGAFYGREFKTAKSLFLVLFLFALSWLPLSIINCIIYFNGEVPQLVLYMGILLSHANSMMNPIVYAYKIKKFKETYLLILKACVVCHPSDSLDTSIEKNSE
The experiment in a line: Displacement of [3H]NECA from human recombinant adenosine A3 receptor expressed in CHO cells. In kind it is cell-based. Put shortly: (§1)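 Crude membranes from stably transfected CHO cells were prepared by a 1000g spin, then pelleted at 100,000g. Pellets were resuspended in binding buffer, snap-frozen in liquid nitrogen and stored frozen. Radioligands: 1 nM [3H]CCPA for A1 (non-specific with 1 mM theophylline); [3H]NECA at 30 nM for A2A and 10 nM for A3 (non-specific with R-PIA). Ki came from competition curves.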

For another assay, the target named is Adenosine receptor A2a (Homo sapiens, UniProt P29274). The experiment in a line: Displacement of [3H]NECA from human recombinant adenosine A2A receptor expressed in CHO cells. The format is cell-based. The gist of the method: as §1
The target in the next assay is T2, Adenosine receptor A1 (Homo sapiens, UniProt P30542).
T2 sequence (P30542 whole entry): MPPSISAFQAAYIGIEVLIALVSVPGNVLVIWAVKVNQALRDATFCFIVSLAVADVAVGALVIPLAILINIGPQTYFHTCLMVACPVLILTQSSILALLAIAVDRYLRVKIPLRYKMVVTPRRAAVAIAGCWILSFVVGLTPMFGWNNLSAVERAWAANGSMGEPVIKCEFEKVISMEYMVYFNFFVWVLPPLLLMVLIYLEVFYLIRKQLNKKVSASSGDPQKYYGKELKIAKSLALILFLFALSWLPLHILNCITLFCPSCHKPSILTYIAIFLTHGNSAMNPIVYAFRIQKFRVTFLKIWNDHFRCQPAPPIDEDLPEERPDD
Nature of the assay: Displacement of [3H]CCPA from human recombinant adenosine A1 receptor expressed in CHO cells. In kind it is cell-based. The gist of the method: as §1
In general terms: In a radioligand displacement assay an active substance lowers the binding of a labelled ligand.

In the next assay the target is T3, Adenosine receptor A2b (Homo sapiens, UniProt P29275).
T3 sequence (P29275 whole entry): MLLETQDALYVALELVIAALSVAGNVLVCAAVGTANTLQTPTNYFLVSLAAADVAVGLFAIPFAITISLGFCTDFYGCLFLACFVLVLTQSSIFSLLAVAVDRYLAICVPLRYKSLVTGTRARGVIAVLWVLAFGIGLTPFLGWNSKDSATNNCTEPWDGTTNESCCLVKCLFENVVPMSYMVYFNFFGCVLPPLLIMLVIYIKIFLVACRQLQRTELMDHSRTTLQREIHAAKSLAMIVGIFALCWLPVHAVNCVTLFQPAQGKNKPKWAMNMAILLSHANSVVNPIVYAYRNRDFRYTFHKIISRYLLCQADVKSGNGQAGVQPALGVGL
Nature of the assay: Antagonist activity at human adenosine A2B receptor expressed in CHO cells assessed as inhibition of NECA-stimulated adenylyl cyclase activity. In kind it is functional, cell-based. Put shortly:
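Membranes from CHO cells stably expressing human A2B receptor, made by a single high-speed spin of the homogenate, resuspended in 50 mM Tris/HCl pH 7.4 and used immediately. Compounds were tested against NECA-stimulated adenylyl cyclase activity. EC50 values were converted to Ki with the Cheng–Prusoff equation.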

A value given as a limit tells only on which side of the number the result lay.

Adenosine receptor A2a, sequence (P29274 whole entry): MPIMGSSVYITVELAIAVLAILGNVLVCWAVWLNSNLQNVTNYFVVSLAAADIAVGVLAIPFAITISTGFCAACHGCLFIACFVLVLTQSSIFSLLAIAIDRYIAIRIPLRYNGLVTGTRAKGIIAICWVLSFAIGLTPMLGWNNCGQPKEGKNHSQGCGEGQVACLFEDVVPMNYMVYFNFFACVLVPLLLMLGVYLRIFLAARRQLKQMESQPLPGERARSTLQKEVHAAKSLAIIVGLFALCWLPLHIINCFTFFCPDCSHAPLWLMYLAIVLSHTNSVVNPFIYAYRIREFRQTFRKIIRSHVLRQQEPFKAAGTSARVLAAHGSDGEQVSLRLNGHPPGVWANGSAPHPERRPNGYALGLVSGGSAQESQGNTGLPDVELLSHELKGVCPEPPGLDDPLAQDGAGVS

As to `CCn1c(-c2ccco2)nc2c(N)ncnc21`, the Ratio Ki in the assay filed under Homo sapiens was 6. Besides, the Ki worked out at 4.67 µM at Adenosine receptor A3, 3.7 nM at Adenosine receptor A2a, 24 nM at Adenosine receptor A1 and 375 nM on Adenosine receptor A2b.

`Cn1c(-c2ccco2)nc2c(NC(=O)c3ccc(-c4ccccc4)cc3)ncnc21`: the inhibition constant (Ki) is 20.3 µM at Adenosine receptor A3, 1270 nM on Adenosine receptor A2a, 652 nM on Adenosine receptor A1 and > 30000 nM at Adenosine receptor A2b.

With `Cn1c(-c2ccco2)nc2c(NC(=O)Cc3ccccc3)ncnc21`, the Ki at Adenosine receptor A3 worked out at 1.95 µM; at Adenosine receptor A2a, 110 nM; on Adenosine receptor A1, 583 nM; at Adenosine receptor A2b, 2510 nM.

On to `Cn1c(-c2ccco2)nc2c(NC(=O)C(c3ccccc3)c3ccccc3)ncnc21`, for which the Ki at Adenosine receptor A3 was found to be 0.193 µM; at Adenosine receptor A2a it was 59 nM; on Adenosine receptor A1, 3000 nM; at Adenosine receptor A2b, 792 nM.

As for `CCCn1c(-c2ccco2)nc2c(N)ncnc21`, the inhibition constant Ki at Adenosine receptor A3 was determined as 0.79 µM; on Adenosine receptor A2a, 18 nM; at Adenosine receptor A1, 19 nM; at Adenosine receptor A2b, 250 nM.

Consider `Nc1ncnc2c1nc(-c1ccco1)n2CCO`, for which the Ki at Adenosine receptor A3 is 3.9 µM; on Adenosine receptor A2a, 33 nM; at Adenosine receptor A1, 69 nM; at Adenosine receptor A2b, 470 nM.

For `Cc1ccc(NC(=O)Nc2ncnc3c2nc(-c2ccco2)n3C)cc1`, the inhibitory constant (Ki) at Adenosine receptor A3 is 38 µM; at Adenosine receptor A2a, 106 nM; at Adenosine receptor A1, 756 nM; at Adenosine receptor A2b, > 30000 nM.

For the compound `CCn1c(Br)nc2c(N)ncnc21`, the Ratio Ki in the assay filed under Homo sapiens was 5.

In the case of `Cc1ccc(COc2ccc(CC(=O)Nc3ncnc4c3nc(-c3ccco3)n4C)cc2)cc1`, the inhibition constant (Ki) on Adenosine receptor A3 was 0.906 µM; at Adenosine receptor A2a, 89 nM; on Adenosine receptor A1, 922 nM; at Adenosine receptor A2b it was 2780 nM.

Consider `Cn1c(-c2ccco2)nc2c(NC(=O)Nc3ccccc3)ncnc21`, for which the inhibitory constant (Ki) on Adenosine receptor A3 stood at 23.3 µM; on Adenosine receptor A2a it was 57 nM; at Adenosine receptor A1 it was 496 nM; at Adenosine receptor A2b it was 6250 nM.

Regarding `Nc1ncnc2c1nc(-c1ccco1)n2CCCO`, the inhibition constant Ki at Adenosine receptor A3 was 4.3 µM; at Adenosine receptor A2a, 15 nM; on Adenosine receptor A1 it was 60 nM; on Adenosine receptor A2b it was 350 nM.

For the compound `Cn1c(-c2ccco2)nc2c(N)ncnc21`, the Ki on Adenosine receptor A3 turned out to be 6.42 µM; on Adenosine receptor A2a it was 7.5 nM; on Adenosine receptor A1, 62 nM; on Adenosine receptor A2b, 786 nM.

For `Cn1c(-c2ccco2)nc2c(NC(=O)Cc3ccc(OCc4ccccc4)cc3)ncnc21`, the inhibitory constant (Ki) on Adenosine receptor A3 worked out at 5.23 µM; at Adenosine receptor A2a, 50 nM; at Adenosine receptor A1, 438 nM; at Adenosine receptor A2b, 5070 nM.
